According to PMC4220649 (Blood Cancer Journal, 2014):
Entries after “also recorded” stand apart in the source; their conditions may differ. Where two headings read alike, the source gives them in different places.

System: patients with relapsed/refractory lymphoma
Assay type: in vivo, human
Details: for Drug-related AE: Skin/SC tissue disorders / Drug-related grade ⩾3 AE: Skin/SC tissue disorders: MedDRA SOC
Summary of the method: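 Open-label phase 1 in patients with relapsed/refractory lymphoma after ⩾2 prior therapies. Dosing started at one patient per level with doubling from 0.125 to 1.0 mg/m2, then followed a 3+3 schema up to 3.11 mg/m2. DLTs were assessed in cycle 1, and AEs were graded by NCI-CTCAE v3.0.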

With `CC(C)C[C@H](NC(=O)CNC(=O)c1cc(Cl)ccc1Cl)B(O)O` [ixazomib] the “DLTs in cycle 1” value (1.76 mg/m^2 cohort) was “one grade 4 neutropenia”, the “DLTs in cycle 1” value (2.34 mg/m^2 cohort) was “DLTs occurred in one of six DLT-evaluable patients” and the “DLTs in cycle 1” value (3.11 mg/m^2 cohort) was “two DLTs occurred in four DLT-evaluable patients”. For the same compound, the “Patients who reported DLTs” value (DLT-evaluable population, 28 patients) was “Four”, the “MTD (maximum tolerated dose)” value (IV, days 1, 8 and 15 of 28-day cycles) was 2.34 mg/m^2 and the “Drug-related AE: Skin/SC tissue disorders” value (all doses, Total (n=30)) was 8 (27) n (%). The “Drug-related grade ⩾3 AE: Skin/SC tissue disorders” value (all doses, Total (n=30)) was 2 (7) n (%), the “Drug-related AE: Skin/SC tissue disorders” value (dose 1.4 mg/m^2 (n=4)) was 1 n and the “Drug-related grade ⩾3 AE: Skin/SC tissue disorders” value (dose 1.4 mg/m^2 (n=4)) was 0 n. For the same compound, the “Drug-related AE: Skin/SC tissue disorders” value (dose 1.76 mg/m^2 (n=7)) was 2 n, the “Drug-related grade ⩾3 AE: Skin/SC tissue disorders” value (dose 1.76 mg/m^2 (n=7)) was 0 n and the “Drug-related AE: Skin/SC tissue disorders” value (dose 2.34 mg/m^2 (n=10)) was 4 n. The “Drug-related grade ⩾3 AE: Skin/SC tissue disorders” value (dose 2.34 mg/m^2 (n=10)) was 1 n, the “Drug-related AE: Skin/SC tissue disorders” value (dose 3.11 mg/m^2 (n=5)) was 0 n and the “Drug-related grade ⩾3 AE: Skin/SC tissue disorders” value (dose 3.11 mg/m^2 (n=5)) was 0 n. For the same compound, the “Drug-related AE: Skin/SC tissue disorders” value (dose 0.125–1.0 mg/m^2 (n=4)) was 1 n, the “Drug-related grade ⩾3 AE: Skin/SC tissue disorders” value (dose 0.125–1.0 mg/m^2 (n=4)) was 1 n and the “Patients with grade ⩾3 neutropenia who required growth factor support” value (all doses) was 2/6. The “Patients with grade ⩾3 thrombocytopenia who required platelet transfusions” value (all doses) was 0/4, the “Drug-related AE: Abdominal pain” value (all doses, Total (n=30)) was 5 (17) n (%) and the “Drug-related AE: Any AE” value (all doses, Total (n=30)) was 30 (100) n (%). For the same compound, the “Drug-related AE: Arthralgia” value (all doses, Total (n=30)) was 3 (10) n (%), the “Drug-related AE: Chills” value (all doses, Total (n=30)) was 4 (13) n (%) and the “Drug-related AE: Constipation” value (all doses, Total (n=30)) was 3 (10) n (%). The “Drug-related AE: Cough” value (all doses, Total (n=30)) was 4 (13) n (%), the “Drug-related AE: Decreased appetite” value (all doses, Total (n=30)) was 6 (20) n (%) and the “Drug-related AE: Decreased platelet count” value (all doses, Total (n=30)) was 3 (10) n (%). The “Drug-related AE: Diarrhea” value (all doses, Total (n=30)) was 10 (33) n (%), the “Drug-related AE: Dysgeusia” value (all doses, Total (n=30)) was 4 (13) n (%) and the “Drug-related AE: Fatigue” value (all doses, Total (n=30)) was 13 (43) n (%). For the same compound, the “Drug-related AE: Headache” value (all doses, Total (n=30)) was 6 (20) n (%), the “Drug-related AE: Hypokalemia” value (all doses, Total (n=30)) was 4 (13) n (%) and the “Drug-related AE: Lymphopenia” value (all doses, Total (n=30)) was 4 (13) n (%). The “Drug-related AE: Nausea” value (all doses, Total (n=30)) was 8 (27) n (%), the “Drug-related AE: Neutropenia” value (all doses, Total (n=30)) was 6 (20) n (%) and the “Drug-related AE: Oral herpes” value (all doses, Total (n=30)) was 4 (13) n (%). For the same compound, the “Drug-related AE: Pain in extremity” value (all doses, Total (n=30)) was 3 (10) n (%), the “Drug-related AE: Paresthesia” value (all doses, Total (n=30)) was 3 (10) n (%) and the “Drug-related AE: Peripheral edema” value (all doses, Total (n=30)) was 4 (13) n (%). For the same compound, the “Drug-related AE: Pyrexia” value (all doses, Total (n=30)) was 5 (17) n (%), the “Drug-related AE: Thrombocytopenia” value (all doses, Total (n=30)) was 8 (27) n (%) and the “Drug-related AE: Vomiting” value (all doses, Total (n=30)) was 8 (27) n (%). The “Drug-related grade ⩾3 AE: Any grade ⩾3 AE” value (all doses, Total (n=30)) was 14 (47) n (%), the “Drug-related grade ⩾3 AE: Dehydration” value (all doses, Total (n=30)) was 2 (7) n (%) and the “Drug-related grade ⩾3 AE: Diarrhea” value (all doses, Total (n=30)) was 3 (10) n (%). The “Drug-related grade ⩾3 AE: Lymphopenia” value (all doses, Total (n=30)) was 2 (7) n (%), the “Drug-related grade ⩾3 AE: Neutropenia” value (all doses, Total (n=30)) was 6 (20) n (%) and the “Drug-related grade ⩾3 AE: Thrombocytopenia” value (all doses, Total (n=30)) was 4 (13) n (%). The “AEs of Skin and subcutaneous tissue disorders (MedDRA System Organ Class), patients” value (all doses, n=30) was 27%, the “Drug-related AE: diarrhea, patients” value (all doses, n=30) was 33% and the “Drug-related AE: fatigue, patients” value (all doses, n=30) was 43%. For the same compound, the “Drug-related AE: nausea, patients” value (all doses, n=30) was 27%, the “Drug-related AE: thrombocytopenia, patients” value (all doses, n=30) was 27% and the “Drug-related AE: vomiting, patients” value (all doses, n=30) was 27%. For the same compound, the “Drug-related grade ⩾3 AE: diarrhea, patients” value (all doses, n=30) was 10%, the “Drug-related grade ⩾3 AE: neutropenia, patients” value (all doses, n=30) was 20% and the “Drug-related grade ⩾3 AE: thrombocytopenia, patients” value (all doses, n=30) was 13%. The “Drug-related rash, patients” value (all doses, n=30) was 17%, the “Grade ⩾3 PN” value (all doses, n=30) was “no grade ⩾3 events were reported; also recorded: no patient had grade ⩾3 PN” and the “Patients who experienced serious AEs” value (all doses, n=30) was “Eight”. The “Patients with drug-related grade ⩾3 AEs” value (all doses, n=30) was 47%, the “Discontinuation of ixazomib due to AEs” value (all doses, n=30, data cut-off 1 March 2013) was 10% and the “Patients with grade ⩾3 AEs” value (all-cause, all doses, n=30) was 73%. For the same compound, the “Drug-related AE: Abdominal pain” value (dose 1.4 mg/m^2 (n=4)) was 0 n, the “Drug-related AE: Any AE” value (dose 1.4 mg/m^2 (n=4)) was 4 n and the “Drug-related AE: Arthralgia” value (dose 1.4 mg/m^2 (n=4)) was 0 n. For the same compound, the “Drug-related AE: Chills” value (dose 1.4 mg/m^2 (n=4)) was 0 n, the “Drug-related AE: Constipation” value (dose 1.4 mg/m^2 (n=4)) was 0 n and the “Drug-related AE: Cough” value (dose 1.4 mg/m^2 (n=4)) was 0 n. For the same compound, the “Drug-related AE: Decreased appetite” value (dose 1.4 mg/m^2 (n=4)) was 1 n, the “Drug-related AE: Decreased platelet count” value (dose 1.4 mg/m^2 (n=4)) was 0 n and the “Drug-related AE: Diarrhea” value (dose 1.4 mg/m^2 (n=4)) was 0 n. For the same compound, the “Drug-related AE: Dysgeusia” value (dose 1.4 mg/m^2 (n=4)) was 1 n, the “Drug-related AE: Fatigue” value (dose 1.4 mg/m^2 (n=4)) was 2 n and the “Drug-related AE: Headache” value (dose 1.4 mg/m^2 (n=4)) was 0 n. For the same compound, the “Drug-related AE: Hypokalemia” value (dose 1.4 mg/m^2 (n=4)) was 0 n, the “Drug-related AE: Lymphopenia” value (dose 1.4 mg/m^2 (n=4)) was 1 n and the “Drug-related AE: Nausea” value (dose 1.4 mg/m^2 (n=4)) was 1 n. For the same compound, the “Drug-related AE: Neutropenia” value (dose 1.4 mg/m^2 (n=4)) was 1 n, the “Drug-related AE: Oral herpes” value (dose 1.4 mg/m^2 (n=4)) was 1 n and the “Drug-related AE: Pain in extremity” value (dose 1.4 mg/m^2 (n=4)) was 0 n. For the same compound, the “Drug-related AE: Paresthesia” value (dose 1.4 mg/m^2 (n=4)) was 1 n, the “Drug-related AE: Peripheral edema” value (dose 1.4 mg/m^2 (n=4)) was 0 n and the “Drug-related AE: Pyrexia” value (dose 1.4 mg/m^2 (n=4)) was 0 n. The “Drug-related AE: Thrombocytopenia” value (dose 1.4 mg/m^2 (n=4)) was 2 n, the “Drug-related AE: Vomiting” value (dose 1.4 mg/m^2 (n=4)) was 0 n and the “Drug-related grade ⩾3 AE: Any grade ⩾3 AE” value (dose 1.4 mg/m^2 (n=4)) was 3 n. The “Drug-related grade ⩾3 AE: Dehydration” value (dose 1.4 mg/m^2 (n=4)) was 0 n, the “Drug-related grade ⩾3 AE: Diarrhea” value (dose 1.4 mg/m^2 (n=4)) was 0 n and the “Drug-related grade ⩾3 AE: Lymphopenia” value (dose 1.4 mg/m^2 (n=4)) was 0 n. For the same compound, the “Drug-related grade ⩾3 AE: Neutropenia” value (dose 1.4 mg/m^2 (n=4)) was 1 n, the “Drug-related grade ⩾3 AE: Thrombocytopenia” value (dose 1.4 mg/m^2 (n=4)) was 1 n and the “Drug-related AE: Abdominal pain” value (dose 1.76 mg/m^2 (n=7)) was 1 n. The “Drug-related AE: Any AE” value (dose 1.76 mg/m^2 (n=7)) was 7 n, the “Drug-related AE: Arthralgia” value (dose 1.76 mg/m^2 (n=7)) was 0 n and the “Drug-related AE: Chills” value (dose 1.76 mg/m^2 (n=7)) was 2 n. The “Drug-related AE: Constipation” value (dose 1.76 mg/m^2 (n=7)) was 0 n, the “Drug-related AE: Cough” value (dose 1.76 mg/m^2 (n=7)) was 2 n and the “Drug-related AE: Decreased appetite” value (dose 1.76 mg/m^2 (n=7)) was 1 n. For the same compound, the “Drug-related AE: Decreased platelet count” value (dose 1.76 mg/m^2 (n=7)) was 1 n, the “Drug-related AE: Diarrhea” value (dose 1.76 mg/m^2 (n=7)) was 3 n and the “Drug-related AE: Dysgeusia” value (dose 1.76 mg/m^2 (n=7)) was 2 n. The “Drug-related AE: Fatigue” value (dose 1.76 mg/m^2 (n=7)) was 4 n, the “Drug-related AE: Headache” value (dose 1.76 mg/m^2 (n=7)) was 2 n and the “Drug-related AE: Hypokalemia” value (dose 1.76 mg/m^2 (n=7)) was 1 n. For the same compound, the “Drug-related AE: Lymphopenia” value (dose 1.76 mg/m^2 (n=7)) was 0 n, the “Drug-related AE: Nausea” value (dose 1.76 mg/m^2 (n=7)) was 3 n and the “Drug-related AE: Neutropenia” value (dose 1.76 mg/m^2 (n=7)) was 1 n. For the same compound, the “Drug-related AE: Oral herpes” value (dose 1.76 mg/m^2 (n=7)) was 1 n and the “Drug-related AE: Pain in extremity” value (dose 1.76 mg/m^2 (n=7)) was 0 n.
